Common to all, as to type: functional
Assay [1] in a line: Antioxidant activity assessed as protection against UV/H2O2-induced thymidine degradation in 12.5 mM phosphate buffer at 100 uM by competitive immuno-enzymatic assay. The essentials:
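Thymidine at 70 µM with compound at 100 µM and H2O2 at 5 mM in 12.5 mM phosphate buffer, irradiated at 254 nm, 1.75 J cm-2. Intact thymidine quantified by competitive anti-thymidine monoclonal antibody immunoassay; duplicate, averaged.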

Assay [2] can be described thus: Antioxidant activity assessed as protection against Fenton oxidation-induced thymidine degradation in 11.4 mM phosphate buffer at 100 uM by competitive immuno-enzymatic assay.
A short description of assay [3]: Antioxidant activity against ABTS radical assessed as Trolox equivalent.
Assay [4] can be described thus: Antioxidant activity assessed as protection against 340 Gy gamma-radiation-induced thymidine degradation in 12.5 mM phosphate buffer at 50 uM by competitive immuno-enzymatic assay. In a few lines: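 Thymidine at 15 µM with compound at 50 µM, 12.5 mM phosphate buffer, given 340 Gy from a 137Cs source. Remaining intact thymidine measured by competitive immunoassay with anti-thymidine monoclonal antibody; duplicate, averaged.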

Assay [5] deals with Radical scavenging activity. Briefly: Antioxidant activity assessed as DPPH free radical scavenging activity by measuring [DPPH]/antioxidant EC50 ratio measured every 5 mins for 1 hr. The essentials:
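DPPH (200 µM ethanol stock, 100 µM final) mixed 1:1 with compound in ethanol, 10 concentrations (0–1 10^-3 M), duplicate. Read at 515 nm every 5 min for 1 h; % remaining DPPH at steady state plotted against antioxidant/DPPH molar ratio to give EC50. Reported as antiradical power; no value if steady state not reached within 1 h.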
In general terms: Loss of DPPH colour is used to gauge radical scavenging.

A short description of assay [6]: Antioxidant activity assessed as beta-carotene bleaching activity at 116 uM after 4 hrs by spectrophotometry relative to contro. The essentials: (§1)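 Emulsion of β-carotene, linoleic acid and Tween 40 in oxygen-saturated water added to compound in ethanol (24 or 116 µM). Incubated at 50 °C, absorbance at 470 nm read at zero and followed over 4 h. % protection = [1 − (A0 − At)/(Ac0 − Act)] × 100 versus no-compound control; triplicate, averaged.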

Assay [7] can be described thus: Antioxidant activity assessed as beta-carotene bleaching activity at 24 uM after 4 hrs by spectrophotometry relative to control. In a few lines: as §1

Molecules are shown by their SMILES. Calls of active or inactive are those of the source. The rule behind the calls is not given here.

On to `COC(=O)[C@H](O)[C@H]1OC(=O)C(c2ccc(F)cc2)=C1O`, for which the Activity in assay [1] worked out at 55.3%; in assay [2], 55.2%; in assay [3] it was 2.94 mM; in assay [4], 39%. Moreover, the Ratio in assay [5] was 4.2.

As for `COC(=O)[C@H](O)[C@H]1OC(=O)C(c2ccc(Br)cc2)=C1O`, the Activity in assay [1] came to 37.3%; in assay [2], 37.6%; in assay [3] it was 4.91 mM; in assay [4] it was 60.2%. Besides, in assay [5], the Ratio turned out to be 2.81.

Consider `COC(=O)[C@H](O)[C@H]1OC(=O)C(c2ccccc2)=C1O`, for which the Activity in assay [1] was 33.2%; in assay [2], 31%; in assay [6], > 44%; in assay [3], 1.94 mM; in assay [4] it was 62%. For the same compound, in assay [5], the Ratio came to 3.57.

`COC(=O)/C=C1\OC(=O)C(c2cccs2)=C1O`: the Activity in assay [1] was found to be 23.6%; in assay [2], 0%; in assay [4], 51.4%.

On to `O=C(O)c1cc(O)c(O)c(O)c1`, for which the Activity in assay [3] was 1.36 mM. Moreover, the Ratio in assay [5] came to 11.7.

Regarding `COC(=O)[C@H](O)[C@H]1OC(=O)C(c2ccc(C)cc2)=C1O`, the Activity worked out at 43.8% in assay [1], 7% in assay [2], 1.54 mM in assay [3] and 42.7% in assay [4]. Besides, in assay [5], the Ratio was 3.27.

On to `COC(=O)/C=C1\OC(=O)C(c2ccc(F)cc2)=C1O`, for which the results for the Activity in assay [1], in assay [2] and in assay [4] were 69.3%, 28.3% and 52.9%, respectively. For the same compound, the Ratio in assay [5] came out at 1.97.

Take `COC(=O)/C(=C1/OC(=O)C(c2ccc(OC)cc2)=C1O)c1ccccc1C(F)(F)F`: the Activity in assay [1] was 46.1%; in assay [2], 14.8%; in assay [3], 12.1 mM; in assay [4], 17.6%. For the same compound, in assay [6], the result was Active.

Turning to `COC(=O)/C=C1\OC(=O)C(c2ccc([N+](=O)[O-])cc2)=C1O`, the Activity in assay [1] stood at 31.5%; in assay [2], 40.7%; in assay [3], 18.7 mM; in assay [4], 58.5%.

For the compound `COC(=O)/C=C1\OC(=O)C(c2ccc(C)cc2)=C1O`, the Activity in assay [1] is 52.7%; in assay [2] it was 14.1%; in assay [3], 6.51 mM; in assay [4] it was 30%. Also, in assay [5], the Ratio worked out at 2.56.

`COC(=O)/C(=C1/OC(=O)C(c2ccc(OC)cc2)=C1O)c1ccsc1`: the Activity in assay [1] worked out at 34.8%; in assay [2], 45.2%; in assay [3] it was 2.69 mM; in assay [4], 76%. Moreover, the Ratio in assay [5] amounted to 2.97.

With `COC(=O)/C(=C1/OC(=O)C(c2ccc(OC)cc2)=C1O)c1ccco1`, the Activity worked out at 28.7% in assay [1], 0% in assay [2], 1.16 mM in assay [3] and 62% in assay [4]. In addition, the Ratio in assay [5] is 3.42.

In the case of `Cc1c(C)c2c(c(C)c1O)CCC(C)(C(=O)O)O2` (stereo not given), the Activity in assay [1] amounted to 4.4%; in assay [2], 11.7%; in assay [4], 5.2%.

Take `COC(=O)/C(=C1/OC(=O)C(c2ccc(OC)cc2)=C1O)c1ccoc1`: the Activity in assay [1] was determined as 36%; in assay [2], 13.8%; in assay [3], 1.06 mM; in assay [4], 77%. The Ratio in assay [5] was determined as 3.35.

Take `COC(=O)/C(=C1/OC(=O)C(c2ccc(OC)cc2)=C1O)c1cccc(C(F)(F)F)c1`: the Activity in assay [1] came out at 35.8%; in assay [2], 33.9%; in assay [3] it was 2.75 mM; in assay [4], 46.3%. In assay [5], the Ratio was found to be 4.08.

For `COC(=O)/C(=C1/OC(=O)C(c2ccc(OC)cc2)=C1O)c1cccc(O)c1`, the Activity in assay [1] turned out to be 50%; in assay [2], 91.6%; in assay [3], 1.56 mM; in assay [4], 34.2%. In assay [5], the Ratio worked out at 3.68.

In the case of `COC(=O)/C=C1\OC(=O)C(c2ccc(O)cc2)=C1O`, the Activity in assay [1] was determined as 32.6%; in assay [2], 82.7%; in assay [3], 0.48 mM; in assay [4], 57.2%. Further, the Ratio in assay [5] was 2.85.

In the case of `COC(=O)[C@H](O)[C@H]1OC(=O)C(c2ccc(O)cc2)=C1O`, the Activity in assay [1] was 29.4%; in assay [2], 93.4%; in assay [3], 0.6 mM; in assay [4], 63.7%. Besides, the Ratio in assay [5] was 3.

Consider `O=C1O[C@H]([C@@H](O)CO)C(O)=C1O`, for which the result in assay [6] and in assay [7] was inactive. Moreover, the Activity in assay [3] turned out to be 0.64 mM. The Ratio in assay [5] worked out at 4.56.

Take `COC(=O)/C(=C1/OC(=O)C(c2ccc(OC)cc2)=C1O)c1ccc(Cl)cc1`: the Activity in assay [1] came to 45%; in assay [2] it was 41.7%; in assay [3] it was 3.97 mM; in assay [4], 22.6%. Also, the Ratio in assay [5] stood at 3.37.

As for `COC(=O)[C@H](O)[C@H]1OC(=O)C(c2cccs2)=C1O`, the Activity in assay [1] is 16.1%; in assay [2] it was 0%; in assay [4], 40.3%. In assay [5], the Ratio was 2.25.

`COC(=O)[C@H](O)[C@H]1OC(=O)C(C(C)=O)=C1O`: the Activity came out at 7.4% in assay [1], 0% in assay [2], 82.7 mM in assay [3] and 5.6% in assay [4].

As for `COC(=O)[C@H](O)[C@H]1OC(=O)C(c2ccc(OCc3ccccc3)cc2)=C1O`, the Activity came out at 51% in assay [1], 21.1% in assay [2], 2.16 mM in assay [3] and 37.4% in assay [4]. The Ratio in assay [5] amounted to 3.12.

For the compound `COC(=O)[C@H](O)[C@H]1OC(=O)C(C(=O)OCc2ccccc2)=C1O`, the Activity amounted to 16.8% in assay [1], 2.6% in assay [2], 43.3 mM in assay [3] and 47.9% in assay [4].

Consider `COC(=O)[C@H](O)[C@H]1OC(=O)C(c2ccc([N+](=O)[O-])cc2)=C1O`, for which the Activity turned out to be 33.4% in assay [1], 70.7% in assay [2], 24.6 mM in assay [3] and 60.9% in assay [4].

For `COC(=O)/C(=C1/OC(=O)C(c2ccc(OC)cc2)=C1O)c1ccc(C(C)=O)cc1`, the Activity in assay [1] is 41.1%; in assay [2] it was 41.1%; in assay [3], 6.18 mM; in assay [4], 34.3%. The result in assay [6] and in assay [7] was Active. Besides, in assay [5], the Ratio is 3.27.

In the case of `COC(=O)/C=C1\OC(=O)C(c2ccccc2)=C1O`, the Activity in assay [1] stood at 37.7%; in assay [2] it was 45.8%; in assay [3], 46.2 mM; in assay [4] it was 69.4%. Further, in assay [5], the Ratio is 3.22.

As to `COC(=O)/C=C1\OC(=O)C(c2ccc(OC)cc2)=C1O`, the Activity in assay [1] is 30.7%; in assay [2], 32%; in assay [6], > 44%; in assay [3], 1.31 mM; in assay [4], 73.8%. Also, the Ratio in assay [5] is 3.6.

Turning to `COC(=O)[C@H](O)[C@H]1OC(=O)C(c2ccc(OC)cc2)=C1O`, the Activity was found to be 24.9% in assay [1], 25.8% in assay [2], 1.55 mM in assay [3] and 87.4% in assay [4]. Also, the Ratio in assay [5] was 3.44.

On to `COC(=O)/C(=C1/OC(=O)C(c2ccc(OC)cc2)=C1O)c1ccccc1`, for which the Activity in assay [1] came to 42.9%; in assay [2], 58%; in assay [3], 1.67 mM; in assay [4] it was 46.4%. In addition, the Ratio in assay [5] is 3.2.

In the case of `COC(=O)/C=C1\OC(=O)C(c2ccc(Br)cc2)=C1O`, the Activity in assay [1] was 41.2%; in assay [2], 27.1%; in assay [3], 17.7 mM; in assay [4], 51.7%. In addition, the Ratio in assay [5] turned out to be 1.17.

Take `COC(=O)/C=C1\OC(=O)C(C(=O)OCc2ccccc2)=C1O`: the Activity in assay [1] was found to be 13.9%; in assay [2] it was 0.3%; in assay [3], 18.5 mM; in assay [4], 23.1%. Besides, in assay [5], the Ratio is 0.93.

The record behind these values is ChEMBL document CHEMBL1275383, “Synthesis and antioxidant properties of pulvinic acids analogues” (Bioorg Med Chem, 2010).
